Records with an inconclusive call do not appear. The source made the active and inactive calls.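 How the source made its calls: active means eight-GTPase mean potency score over 50, needing half-effect dose up to 10 µM and response span 30% or more; inconclusive means no clear call, values can overlap the other calls; inactive means the rest.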
Legend:
Assay in all cases: inhibitors of GTP binding to eight small GTPases, SAR follow-up, biochemical, round 1 SAR, Mg buffer, multiplex flow cytometry (AID 588479)
Cdc42ACT = details: multiplex GST-GTPase beads, Bodipy-GTP binding, constitutively active; for response, lower = inhibition: at 100 µM (top of the series)
Method in brief: (§1)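 Test system: GST-GTPase bead multiplex, wild-type and constitutively active forms. Medium: mg buffer, pH 7.5, with 1 mM MgCl2. Reagent: Bodipy-FL-GTP at 100 nM final. Schedule: binding incubation 40–45 min, 4 °C. Technique: flow cytometry, green median fluorescence per bead. Control set: DMSO wells as high control, 0.5 mM unlabeled GTP as low control.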

Cdc42WT = details: multiplex GST-GTPase beads, Bodipy-GTP binding, wild type; for response, lower = inhibition: at 100 µM (top of the series)
Method in brief: as §1

RacACT = details: multiplex GST-GTPase beads, Bodipy-GTP binding, constitutively active; for response, lower = inhibition: at 100 µM (top of the series)
Method in brief: as §1

RacWT = details: multiplex GST-GTPase beads, Bodipy-GTP binding, wild type; for response, lower = inhibition: at 100 µM (top of the series)
Method in brief: as §1

RhoWT = details: multiplex GST-GTPase beads, Bodipy-GTP binding, wild type; for response, lower = inhibition: at 100 µM (top of the series)
Method in brief: as §1

RasACT = details: multiplex GST-GTPase beads, Bodipy-GTP binding, constitutively active
Method in brief: as §1

EC50 (Cdc42ACT) [nM] | EC50 (Cdc42WT) [nM] | EC50 (RacACT) [nM] | EC50 (RacWT) [nM] | EC50 (RhoWT) [nM] | response, lower = inhibition (Cdc42ACT) | response, lower = inhibition (Cdc42WT) | response, lower = inhibition (RacACT) | response, lower = inhibition (RacWT) | response, lower = inhibition (RhoWT) | EC50 (RasACT) [nM] | SMILES
122 | 118 | 122 | 141 | 111 | – | – | – | – | – | – | COc1cccc(C(=O)NC(=S)Nc2sc3c(c2C(=O)O)CC(C)(C)OC3)c1
– | – | – | – | – | inactive | inactive | inactive | inactive | inactive | – | CC1(C)Cc2c(sc(NC(=O)Cc3ccccc3)c2C(=O)O)CO1
60 | 64 | 59 | 58 | 65 | – | – | – | – | – | – | CC1(C)Cc2c(sc(NC(=S)NC(=O)c3ccccc3F)c2C(=O)O)CO1
– | – | – | – | – | inactive | – | – | – | – | – | CCOC(=O)c1c(NC(=O)Nc2ccc(F)cc2)sc2c1CCN(C)C2
106 | 99 | 109 | 89 | 81 | – | – | – | – | – | – | CC1(C)CCc2sc(NC(=S)NC(=O)c3ccccc3)c(C(=O)O)c2C1
170 | 154 | 204 | 214 | 280 | – | – | – | – | – | – | CC1(C)Cc2c(sc(NC(=S)NC(=O)c3ccc(Br)cc3)c2C(=O)O)CO1
– | – | – | – | – | inactive | inactive | inactive | inactive | inactive | – | Cc1ccc(NC(=O)Nc2sc3c(c2C(=O)O)CCN(C)C3)cc1
– | – | – | – | – | inactive | inactive | inactive | inactive | inactive | 1780 | CC1(C)Cc2c(sc(NC(=S)Nc3ccccc3)c2C(=O)O)CO1
– | – | – | – | – | inactive | – | – | – | – | – | COC(=O)c1c(N)sc2c1CC(C)(C)OC2
465 | 493 | 466 | 471 | 499 | – | – | – | – | – | – | CC1(C)Cc2c(sc(NC(=S)NC(=O)c3cccc(F)c3)c2C(=O)O)CO1
– | 69 | 71 | – | 70 | inactive | – | – | inactive | – | – | CC1(C)Cc2c(sc(NC(=S)NC(=O)c3ccccc3Br)c2C(=O)O)CO1
143 | 127 | 142 | 133 | 139 | – | – | – | – | – | – | COc1ccc(C(=O)NC(=S)Nc2sc3c(c2C(=O)O)CC(C)(C)OC3)cc1
– | – | – | – | – | inactive | – | – | – | – | – | CCOC(=O)c1c(NC(=O)Nc2ccc(C)cc2)sc2c1CCN(C)C2
– | – | – | – | – | inactive | inactive | inactive | inactive | inactive | – | CCOC(=O)c1c(N)sc2ccccc12
– | – | – | – | – | inactive | inactive | inactive | inactive | inactive | – | CC1(C)Cc2c(sc(NC(=S)NC(=O)c3cccc(Br)c3)c2C(=O)O)CO1

— PubChem BioAssay AID588479 (NMMLSC, 2011)
